# CYP2C9 inhib: human CYP2C9 inhibition. P11712. CYP2C9 Supersomes, luciferin-H conversion, luminescence. inhibition, % at 5 µM. hit rate 20% among 96,000. AID 777;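 active means blocking of liver enzyme CYP2C9 beyond about 50% at 5 µM, limit read from the data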
# Target sequence (P11712 whole entry, looked up): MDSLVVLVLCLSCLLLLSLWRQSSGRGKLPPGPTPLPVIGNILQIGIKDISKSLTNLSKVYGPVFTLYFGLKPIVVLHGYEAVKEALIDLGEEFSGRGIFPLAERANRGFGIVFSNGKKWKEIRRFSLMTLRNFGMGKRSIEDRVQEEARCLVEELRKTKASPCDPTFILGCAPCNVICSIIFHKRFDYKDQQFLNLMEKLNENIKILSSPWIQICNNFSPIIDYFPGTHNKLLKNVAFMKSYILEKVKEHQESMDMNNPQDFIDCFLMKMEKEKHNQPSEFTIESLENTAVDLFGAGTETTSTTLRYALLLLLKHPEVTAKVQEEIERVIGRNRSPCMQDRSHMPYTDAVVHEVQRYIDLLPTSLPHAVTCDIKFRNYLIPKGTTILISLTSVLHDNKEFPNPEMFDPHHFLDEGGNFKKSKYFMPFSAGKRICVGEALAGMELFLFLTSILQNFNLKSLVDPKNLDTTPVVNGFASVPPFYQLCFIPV
# CYP2C19 inh: blocks human cytochrome P450 2C19. AID 778. hit rate 21% among 96,000. inhibition, % at 5 µM. CYP2C19 Supersomes, luciferin-H EGE luminescence, 30 min;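 active means CYP2C19 inhibition above a set limit at 5 µM in the primary screen, cut at about 50% in these data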;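 further: plate controls were negative control wells for no effect and 2.5 mM tranylcypromine positive control for full effect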
# CYP2C19 activ: activators of human cytochrome P450 2C19. P33261. recombinant CYP2C19, luciferin-H EGE luminescence; hits give high values; 0 = fully inhibited enzyme, 1 = untreated enzyme. activation factor at 5 µM. AID 1025. 96,000 tested, under 10 active;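 active means activation factor of at least 2 at 5 µM in the primary screen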;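 further: 0 = wells with 2.5 mM tranylcypromine and 1 = vehicle-only wells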
# CYP2C9 activ: increases human cytochrome P450 2C9 activity; recombinant CYP2C9, luciferin-H conversion, luminescence; hits give high values; factor 1 = untreated enzyme, 0 = blocked; activation factor at 5 µM; hit rate 1.4% among 96,000;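 active means activation factor of 2 or more for CYP2C9 at a 5 µM dose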;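 further: 0 = sulfaphenazole-blocked wells and 1 = vehicle-only wells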
# Cav32 inh: blocks human Cav3.2 T-type calcium channel | Cav3.2-expressing cells, Fluo-4 calcium fluorescence FDSS; hits give low values | B-score at 10 µM | hit rate 4% among 100,000;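 active means single-dose well whose peak fluorescence ratio is a statistical outlier from its plate by either plate-standardised score or position-corrected B-score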
# Rev-RRE block: HIV Rev-RRE protein-RNA interaction inhibition | Rev peptide-RRE RNA binding, FRET | P05866 | inhibition, % at 8 µM | hit rate 0.79% among 97,000;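 active means inhibition above the screen-wide mean plus 3 SD, cut at about 35% in these data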;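 further: 0% = median DMSO wells and 100% = median Neomycin B control wells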
# Target sequence (P05866 whole entry, looked up): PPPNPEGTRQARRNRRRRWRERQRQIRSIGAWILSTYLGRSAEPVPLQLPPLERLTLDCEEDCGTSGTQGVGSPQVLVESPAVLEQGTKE
#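 Test system: Cy5-tagged RRE RNA duplex with fluorescein-tagged Rev peptide; Probe or stimulus: labelled Rev peptide; Schedule: 5 min preincubation and 15 min binding, 25 °C; Signal: FRET fluorescence readout; Evaluation: % inhibition from 671/540 nm acceptor-to-donor ratio, scaled between controls; Control set: DMSO and neomycin B.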
# * = called active by the depositor; . = no result shown. Most compounds without a hit are left out; they make up all but 27% or so of the library.
SMILES,CYP2C9 inhib,CYP2C19 inh,CYP2C19 activ,CYP2C9 activ,Cav32 inh,Rev-RRE block
N#CCSc1nc(N)c(C#N)c(C2CCCCC2)c1C#N,53*,11,0.9,0.5,-1.5,15
Nc1nc(OCC(F)(F)F)cc(Oc2ccccc2F)n1,14,59*,0.4,0.9,-0.54,6
CCCCOC(=O)Nc1sc2c(c1C(=O)OC)CCC2,-23,-20,1.2,1.2,0.11,.
Cc1ccccc1NC(=O)CCC(=O)OCCCC(F)(F)C(F)(F)F,10,8,0.9,0.9,-0.056,2
CN(C)c1nc(NCc2ccccc2)nc(SCC(=O)Nc2ccccc2)n1,8,8,0.9,0.9,-0.62,8
Cc1ccc(-c2noc(-c3cccs3)n2)cc1,-7,4,1,1.1,-0.016,.
COc1ccc(-c2cn3c4c(sc3n2)CCCC4)cc1,78*,86*,0.1,0.2,-1.3,4
Cc1ccc(P(=Nc2ccccc2)(N2CCOCC2)N2CCOCC2)o1,23,4,1,0.8,0.27,1
CC1CCC(C(C)C)C(OC(=O)CSc2nnc(N)s2)C1 (stereo unspecified),40,66*,0.3,0.6,-4.8*,9
CC1(c2ccc3c(c2)OCO3)NC(=O)N(CC(=O)NCCC2=CCCCC2)C1=O (stereo unspecified),19,9,0.9,0.8,-0.52,3
CC(=O)Nc1cccc(C(=O)OCc2ccccc2)c1,-32,98*,0,1.3,0.019,1
O=C1CC(c2ccco2)Cc2nc(Nc3nc(-c4ccccc4)c4ccccc4n3)ncc21 (stereo unspecified),68*,59*,0.4,0.3,.,-3
CCOC(=O)COc1ccc(-c2nnc(-c3ccccc3)o2)cc1,13,39,0.6,0.9,-1.4,5
CC(C)C1CC(O)(C2(O)CCCCC2)ON1 (stereo unspecified),-7,-13,1.1,1.1,0.41,.
CC(=O)N1CCN(C2c3cccc4cccc(c34)C2NS(=O)(=O)c2ccccc2)CC1 (stereo unspecified),68*,74*,0.3,0.3,1.3,11
COc1ccc2nc(SCC(=O)Nc3ccc(S(=O)(=O)Nc4nccc(C)n4)cc3)[nH]c2c1,23,29,0.7,0.8,1.2,3
Cc1nn(C)c(Oc2cccc(Cl)c2)c1C(=O)Nc1ccc(F)cc1,10,40,0.6,0.9,0.16,11
COC(=O)c1sc(NC(=O)COc2cccc3ccccc23)nc1C,33,20,0.8,0.7,0.041,0
O=C(Cn1c(CO)nc2ccccc21)Nc1cc(C(F)(F)F)ccc1N1CCOCC1,53*,38,0.6,0.5,-1.9,11
Cc1cc(C)cc(NC(=O)CN(C)S(=O)(=O)c2cnc[nH]2)c1,.,.,.,.,1.3,1
COc1ccc(-c2[nH]c(-c3ccccc3)nc2SCC(=O)Nc2nccs2)cc1,.,.,.,.,-2.1,.
O=C(NCCSc1ccccc1)c1ccccc1,45,84*,0.2,0.5,-0.95,6
COc1cc(-c2nnc(SCc3ccccc3Cl)o2)cc(OC)c1OC,30,45,0.6,0.7,.,1
CCn1c(COc2cccc(C)c2)nc2ccccc21,.,.,.,.,-4*,14
CCn1c(SCC(=O)c2ccc(C)cc2)nnc1-c1ccoc1C,35,98*,0,0.7,-0.44,-4
SMILES,CYP2C9 inhib,CYP2C19 inh,CYP2C19 activ,CYP2C9 activ,Cav32 inh,Rev-RRE block
COC(=O)c1ccccc1NC(=O)CS(=O)(=O)Cc1nc(-c2ccc(C)cc2)oc1C,-14,-17,1.2,1.1,-4.4,3
CC(C)c1nnc(NC(=O)c2sc3ccccc3c2Cl)s1,14,2,1,0.9,-2.2,3
Cc1ccc(NS(=O)(=O)c2ccc(NC(=O)c3cccs3)cc2)cc1,51*,32,0.7,0.5,-0.39,6
COCCn1c(N)c(C#N)c2nc3ccccc3nc21,24,26,0.7,0.8,0.82,-1
O=C(NCCc1ccc(Cl)cc1)C1CCN(S(=O)(=O)c2cccs2)CC1,79*,84*,0.2,0.2,-6.7*,8
CCOc1cc(C(=S)N2CCOCC2)ccc1OS(=O)(=O)c1ccc(NC(C)=O)cc1,61*,71*,0.3,0.4,-0.026,5
CCCCNC(=O)C1CC(c2ccccc2[N+](=O)[O-])=NO1 (stereo unspecified),-86,35,0.7,1.9,0.94,2
O=S1(=O)[C@H]2C[C@@H]3C=C[C@]2(CN1Cc1ccc(C(F)(F)F)cc1)O3,.,.,.,.,0.94,.
CCC(c1nnnn1Cc1ccco1)N1CCN(c2cc(Cl)ccc2C)CC1 (stereo unspecified),59*,19,0.8,0.4,-5.8*,2
COc1ccc(-c2noc3c2-c2nc(-c4ccccc4Cl)sc2CC3)cc1,.,.,.,.,-0.84,.
Cc1ccc(S(=O)(=O)NCCSc2nnnn2-c2cc(C)ccc2C)cc1,-35,61*,0.4,1.4,0.0058,15
Clc1cccc(Cl)c1CSc1nnc(CN2CCOCC2)n1-c1ccccc1,7,33,0.7,0.9,-1.6,-7
Cc1ccc(CSc2nc3ccccc3c(=O)n2Cc2ccco2)cc1,.,.,.,.,-4.6*,9
CCOC(=O)c1cc2c(=O)n3ccccc3nc2n(Cc2ccccc2Cl)c1=N,57*,22,0.8,0.4,.,.
Cc1ccc(C(c2sc3nc(C)nn3c2O)N2CCN(CCO)CC2)cc1 (stereo unspecified),.,.,.,.,0.016,.
N#Cc1c(N)nc2c(c1N)CC(=O)N2c1ccccc1-c1ccccc1,87*,96*,0,0.1,1.1,3
CCOc1ccc(NC(=O)CN(C)S(=O)(=O)c2cccs2)cc1,-32,20,0.8,1.3,0.51,6
Cc1ccc(N/C=C/C(=O)c2ccc(C)cc2)cc1,19,30,0.7,0.8,-0.061,5
CC1CCCCC1N1CN=C(Nc2nc3ccccc3s2)NC1 (stereo unspecified),-12,5,1,1.1,0.76,1
O=C(Nc1ccncc1)C1CC1c1ccccc1 (stereo unspecified),84*,97*,0,0.2,0.86,3
CCS(=O)(=O)Nc1ccc2c(c1)N(C(C)=O)c1ccccc1CC2,70*,25,0.7,0.3,0.37,1
CCOc1ccc(C(=O)CCC(=O)O)cc1,7,28,0.7,0.9,-0.043,3
CCCCC1(C)OC(=O)C(=Cc2ccc(N(C)C)cc2)C(=O)O1 (stereo unspecified),-8,2,1,1.1,0.26,54*
N#Cc1nc(Cc2cccc3ccccc23)oc1NCc1ccc(F)cc1,90*,52*,0.5,0.1,-2.3,8

# High-throughput results as filed in PubChem BioAssay.
